# From ChEMBL document CHEMBL1914423, “New imidazo[2,1-b]thiazole derivatives: synthesis, in vitro anticancer evaluation, and in silico studies” (Eur J Med Chem, 2011)
# Key:
# Type in all cases: functional
# [1] = system: K562; assay: Anticancer activity against human K562 cells after 48 hrs by SRB assay; settings: K562, 48 h; for CC50: read-out: LC50 (the source's name)
# How it was run: (§1)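 NCI five-dose screen. Cells in RPMI 1640 with 5% FBS and 2 mM L-glutamine, seeded at 5000–40,000 cells/well according to doubling time, then pre-incubated 24 h at 37 °C in 5% CO2. Drugs dissolved in DMSO, five concentrations by 10-fold or 1/2-log dilution. Cells fixed with TCA, SRB-stained, A515 read. IC50 solved from [(Ti−Tz)/(C−Tz)]×100 = 50.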
# [2] = system: HOP-62; assay: Anticancer activity against human HOP62 cells after 48 hrs by SRB assay; settings: HOP-62, 48 h; how it was run: as §1
# [3] = system: HOP-92; assay: Anticancer activity against human HOP92 cells after 48 hrs by SRB assay; settings: HOP-92, 48 h; for CC50: read-out: LC50 (the source's name); how it was run: as §1
# [4] = system: NCI-H460; assay: Anticancer activity against human NCI-H460 cells after 48 hrs by SRB assay; settings: NCI-H460, 48 h
# [5] = system: NCI-H522; assay: Anticancer activity against human NCI-H522 cells after 48 hrs by SRB assay; settings: NCI-H522, 48 h; for CC50: read-out: LC50 (the source's name)
# [6] = system: COLO 205; assay: Anticancer activity against human COLO205 cells after 48 hrs by SRB assay; settings: COLO 205, 48 h; for CC50: read-out: LC50 (the source's name); how it was run: as §1
# [7] = system: HCT-15; assay: Anticancer activity against human HCT15 cells after 48 hrs by SRB assay; settings: HCT-15, 48 h; for CC50: read-out: LC50 (the source's name); how it was run: as §1
# [8] = system: HT-29; assay: Anticancer activity against human HT-29 cells after 48 hrs by SRB assay; settings: HT-29, 48 h; for CC50: read-out: LC50 (the source's name); how it was run: as §1
# [9] = system: SW-620; assay: Anticancer activity against human SW620 cells after 48 hrs by SRB assay; settings: SW-620, 48 h; for CC50: read-out: LC50 (the source's name)
# How it was run: (§2)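 NCI-60 five-dose mode: cells in RPMI 1640 with 5% FBS and 2 mM glutamine, plated at 5000–40,000 cells/well, and preincubated 24 h, with time-zero plates TCA-fixed. Drug given at five concentrations (10-fold or ½-log serial dilutions). Cold TCA fixation 60 min at 4 °C, SRB stain, Tris solubilization, A515. IC50 taken where [(Ti−Tz)/(C−Tz)]×100 = 50.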
# [10] = system: SF-268; assay: Anticancer activity against human SF268 cells after 48 hrs by SRB assay; settings: SF-268, 48 h; for CC50: read-out: LC50 (the source's name)
# [11] = system: SF-539; assay: Anticancer activity against human SF539 cells after 48 hrs by SRB assay; settings: SF-539, 48 h; for CC50: read-out: LC50 (the source's name)
# [12] = system: U-251; assay: Anticancer activity against human U251 cells after 48 hrs by SRB assay; settings: U-251, 48 h; for CC50: read-out: LC50 (the source's name); how it was run: as §2
# [13] = system: LOX IMVI; assay: Anticancer activity against human LOXIMVI cells after 48 hrs by SRB assay; settings: for CC50: read-out: LC50 (the source's name); how it was run: as §1
# [14] = system: Malme-3M; assay: Anticancer activity against human MALME-3M cells after 48 hrs by SRB assay; settings: for CC50: read-out: LC50 (the source's name); how it was run: as §1
# [15] = system: M14; assay: Anticancer activity against human M14 cells after 48 hrs by SRB assay; settings: M14, 48 h; for CC50: read-out: LC50 (the source's name); how it was run: as §1
# [16] = system: MDA-MB-435; assay: Anticancer activity against human MDA-MB-435 cells after 48 hrs by SRB assay; settings: MDA-MB-435, 48 h; for CC50: read-out: LC50 (the source's name); how it was run: as §1
# [17] = system: SK-MEL-2; assay: Anticancer activity against human SK-MEL-2 cells after 48 hrs by SRB assay; settings: SK-MEL-2, 48 h; for CC50: read-out: LC50 (the source's name)
# [18] = system: SK-MEL-28; assay: Anticancer activity against human SK-MEL-28 cells after 48 hrs by SRB assay; settings: SK-MEL-28, 48 h; for CC50: read-out: LC50 (the source's name)
# [19] = system: SK-MEL-5; assay: Anticancer activity against human SK-MEL-5 cells after 48 hrs by SRB assay; settings: SK-MEL-5, 48 h; for CC50: read-out: LC50 (the source's name)
# [20] = system: UACC-62; assay: Anticancer activity against human UACC62 cells after 48 hrs by SRB assay; settings: UACC-62, 48 h; for CC50: read-out: LC50 (the source's name); how it was run: as §2
# [21] = system: OVCAR-4; assay: Anticancer activity against human OVCAR4 cells after 48 hrs by SRB assay; settings: OVCAR-4, 48 h
# [22] = system: OVCAR-5; assay: Anticancer activity against human OVCAR5 cells after 48 hrs by SRB assay; settings: OVCAR-5, 48 h
# [23] = system: NCI/ADR-RES; assay: Anticancer activity against human NCI/ADR-RES cells after 48 hrs by SRB assay; settings: for CC50: read-out: LC50 (the source's name)
# [24] = system: ACHN; assay: Anticancer activity against human ACHN cells after 48 hrs by SRB assay; settings: for CC50: read-out: LC50 (the source's name); how it was run: as §1
# [25] = system: CAKI-1; assay: Anticancer activity against human Caki1 cells after 48 hrs by SRB assay; settings: CAKI-1, 48 h; for CC50: read-out: LC50 (the source's name); how it was run: as §1
# [26] = system: RXF 393; assay: Anticancer activity against human RXF393 cells after 48 hrs by SRB assay; settings: RXF 393, 48 h; for CC50: read-out: LC50 (the source's name)
# [27] = system: MCF7; assay: Anticancer activity against human MCF7 cells after 48 hrs by SRB assay; settings: MCF7, 48 h; for CC50: read-out: LC50 (the source's name); how it was run: as §1
# [28] = system: MDA-MB-231; assay: Anticancer activity against human MDA-MB-231 cells after 48 hrs by SRB assay; settings: MDA-MB-231, 48 h; for CC50: read-out: LC50 (the source's name); how it was run: as §1
# [29] = system: MDA-MB-468; assay: Anticancer activity against human MDA-MB-468 cells after 48 hrs by SRB assay; settings: MDA-MB-468, 48 h; for CC50: read-out: LC50 (the source's name)
# [30] = read-out: LC50 (the source's name)
smiles,measurement,setting,value
O=C(NCCNc1nccc(-c2c(-c3cccc(O)c3)nc3sccn23)n1)Nc1cccc(C(F)(F)F)c1,GI50,[1],3.42 µM
same,TGI,[1],57.1 µM
same,CC50,[1],> 100 µM
same,GI50,[2],8.33 µM
same,LC50 (concentration killing 50% of starting cells),[2],61 µM
same,TGI,[2],23.4 µM
same,GI50,[3],2.19 µM
same,TGI,[3],9.38 µM
same,CC50,[3],> 100 µM
same,GI50,[4],4.79 µM
same,LC50,[4],83.5 µM
same,TGI,[4],20.8 µM
same,GI50,[5],2.11 µM
same,TGI,[5],5 µM
same,CC50,[5],20.9 µM
same,GI50,[6],3.36 µM
same,TGI,[6],12 µM
same,CC50,[6],59.5 µM
same,GI50,[7],4.26 µM
same,TGI,[7],24.1 µM
same,CC50,[7],> 100 µM
same,GI50,[8],3.45 µM
same,TGI,[8],10.8 µM
same,CC50,[8],49.9 µM
same,GI50,[9],3.84 µM
same,TGI,[9],13.4 µM
same,CC50,[9],64.5 µM
same,GI50,[10],3.45 µM
same,TGI,[10],14.6 µM
same,CC50,[10],> 100 µM
same,GI50,[11],13.1 µM
same,TGI,[11],36.9 µM
same,CC50,[11],> 100 µM
same,GI50,[12],4.95 µM
same,TGI,[12],23.6 µM
same,CC50,[12],> 100 µM
same,GI50,[13],4.05 µM
same,TGI,[13],26.2 µM
same,CC50,[13],> 100 µM
same,GI50,[14],2.09 µM
same,TGI,[14],7.3 µM
same,CC50,[14],50.7 µM
same,GI50,[15],1.79 µM
same,TGI,[15],3.39 µM
same,CC50,[15],6.41 µM
same,GI50,[16],2.04 µM
same,TGI,[16],4.94 µM
same,CC50,[16],41 µM
same,GI50,[17],2.8 µM
same,TGI,[17],6.07 µM
same,CC50,[17],36 µM
same,GI50,[18],2.68 µM
same,TGI,[18],10 µM
same,CC50,[18],62.2 µM
same,GI50,[19],2.62 µM
same,TGI,[19],8.43 µM
same,CC50,[19],28.9 µM
same,GI50,[20],1.94 µM
same,TGI,[20],6.51 µM
same,CC50,[20],28.2 µM
same,GI50,[21],3.97 µM
same,TGI,[21],14.2 µM
same,CC50,[21]; [30],39.7 µM
same,GI50,[22],16.3 µM
same,TGI,[22],65.3 µM
same,CC50,[22]; [30],> 100 µM
same,GI50,[23],26.9 µM
same,TGI,[23],> 100 µM
same,CC50,[23],> 100 µM
same,GI50,[24],5.79 µM
same,TGI,[24],45.7 µM
same,CC50,[24],> 100 µM
same,GI50,[25],14.2 µM
same,TGI,[25],50.5 µM
same,CC50,[25],> 100 µM
same,GI50,[26],2.41 µM
same,TGI,[26],5.1 µM
same,CC50,[26],12.9 µM
same,GI50,[27],3.57 µM
same,TGI,[27],16 µM
same,CC50,[27],78.1 µM
same,GI50,[28],3.52 µM
same,TGI,[28],12.3 µM
same,CC50,[28],> 100 µM
same,GI50,[29],1.67 µM
same,TGI,[29],3.33 µM
same,CC50,[29],6.67 µM
O=C(NCCNc1nccc(-c2c(-c3cccc(O)c3)nc3sccn23)n1)c1ccccc1O,GI50,[1],6.06 µM
same,TGI,[1],> 100 µM
same,CC50,[1],> 100 µM
same,GI50,[2],3.59 µM
same,LC50 (concentration killing 50% of starting cells),[2],> 100 µM
same,TGI,[2],32.5 µM
same,GI50,[3],9.74 µM
same,TGI,[3],34.7 µM
same,CC50,[3],> 100 µM
same,GI50,[4],7.88 µM
same,LC50,[4],> 100 µM
same,TGI,[4],31 µM
same,GI50,[5],4.83 µM
same,TGI,[5],20.4 µM
same,CC50,[5],57 µM
same,GI50,[6],5.58 µM
same,TGI,[6],20.9 µM
same,CC50,[6],66.1 µM
same,GI50,[7],3.83 µM
same,TGI,[7],24.5 µM
same,CC50,[7],> 100 µM
same,GI50,[8],4.22 µM
same,TGI,[8],15.3 µM
same,CC50,[8],40.8 µM
same,GI50,[9],5.43 µM
same,TGI,[9],49.5 µM
same,CC50,[9],> 100 µM
same,GI50,[10],3.59 µM
same,TGI,[10],24.9 µM
same,CC50,[10],> 100 µM
same,GI50,[11],11.9 µM
same,TGI,[11],> 100 µM
same,CC50,[11],> 100 µM
same,GI50,[12],0.152 µM
same,TGI,[12],18.7 µM
same,CC50,[12],64.6 µM
same,GI50,[13],0.335 µM
same,TGI,[13],16.4 µM
same,CC50,[13],75.1 µM
same,GI50,[14],0.433 µM
same,TGI,[14],11.8 µM
same,CC50,[14],45.1 µM
same,GI50,[15],0.683 µM
same,TGI,[15],39 µM
same,CC50,[15],> 100 µM
same,GI50,[16],1.22 µM
same,TGI,[16],3.54 µM
same,CC50,[16],10.6 µM
same,GI50,[17],0.651 µM
same,TGI,[17],15.9 µM
same,CC50,[17],> 100 µM
same,GI50,[18],0.161 µM
same,TGI,[18],11.1 µM
same,CC50,[18],61.2 µM
same,GI50,[19],4.57 µM
same,TGI,[19],53.3 µM
same,CC50,[19],> 100 µM
same,GI50,[20],8.32 µM
same,TGI,[20],96.9 µM
same,CC50,[20],> 100 µM
same,GI50,[23],5.05 µM
same,TGI,[23],68.5 µM
same,CC50,[23],> 100 µM
same,GI50,[24],3.89 µM
same,TGI,[24],> 100 µM
same,CC50,[24],> 100 µM
same,GI50,[25],3.71 µM
same,TGI,[25],55.6 µM
same,CC50,[25],> 100 µM
same,GI50,[26],3.19 µM
same,TGI,[26],21.2 µM
same,CC50,[26],> 100 µM
same,GI50,[27],4.03 µM
same,TGI,[27],22.2 µM
same,CC50,[27],> 100 µM
same,GI50,[28],2.63 µM
same,TGI,[28],62.3 µM
same,CC50,[28],> 100 µM
same,GI50,[29],2.3 µM
same,TGI,[29],18.2 µM
same,CC50,[29],> 100 µM
